ChEMBL document CHEMBL4400525, “Toward a treatment of diabesity: In vitro and in vivo evaluation of uncharged bromophenol derivatives as a new series of PTP1B inhibitors” (Eur J Med Chem, 2019)
Active and inactive are the calls of the source. The rule behind the calls is not given here.

Experiments:
[1] = molecular target: T1, Tyrosine-protein phosphatase non-receptor type 1 (Homo sapiens, UniProt P18031); assay: Inhibition of GST-fused PTP1B catalytic domain (1 to 321 residues) (unknown origin) expressed in Escherichia coli using pNPP as substrate measured after 30 mins by spectrophotometric method
T1 sequence (P18031 whole entry): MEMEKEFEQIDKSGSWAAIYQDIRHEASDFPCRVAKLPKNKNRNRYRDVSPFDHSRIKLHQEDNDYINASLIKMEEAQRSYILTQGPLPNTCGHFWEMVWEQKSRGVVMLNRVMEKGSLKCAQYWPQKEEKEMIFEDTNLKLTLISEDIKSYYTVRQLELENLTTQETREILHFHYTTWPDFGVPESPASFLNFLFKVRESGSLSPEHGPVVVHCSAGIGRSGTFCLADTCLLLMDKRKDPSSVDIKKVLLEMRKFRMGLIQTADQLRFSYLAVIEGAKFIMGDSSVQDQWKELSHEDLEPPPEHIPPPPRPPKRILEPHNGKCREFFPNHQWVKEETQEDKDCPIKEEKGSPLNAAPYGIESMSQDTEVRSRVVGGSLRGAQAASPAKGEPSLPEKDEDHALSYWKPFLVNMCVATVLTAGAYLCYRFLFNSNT

[2] = molecular target: Tyrosine-protein phosphatase non-receptor type 1 (Homo sapiens, UniProt P18031, A27S); assay: Inhibition of PTP1B A27S mutant (unknown origin)
[3] = molecular target: T2, Tyrosine-protein phosphatase non-receptor type 11 (Homo sapiens, UniProt Q06124); assay: Inhibition of SHP2 (unknown origin)
T2 sequence (Q06124 whole entry): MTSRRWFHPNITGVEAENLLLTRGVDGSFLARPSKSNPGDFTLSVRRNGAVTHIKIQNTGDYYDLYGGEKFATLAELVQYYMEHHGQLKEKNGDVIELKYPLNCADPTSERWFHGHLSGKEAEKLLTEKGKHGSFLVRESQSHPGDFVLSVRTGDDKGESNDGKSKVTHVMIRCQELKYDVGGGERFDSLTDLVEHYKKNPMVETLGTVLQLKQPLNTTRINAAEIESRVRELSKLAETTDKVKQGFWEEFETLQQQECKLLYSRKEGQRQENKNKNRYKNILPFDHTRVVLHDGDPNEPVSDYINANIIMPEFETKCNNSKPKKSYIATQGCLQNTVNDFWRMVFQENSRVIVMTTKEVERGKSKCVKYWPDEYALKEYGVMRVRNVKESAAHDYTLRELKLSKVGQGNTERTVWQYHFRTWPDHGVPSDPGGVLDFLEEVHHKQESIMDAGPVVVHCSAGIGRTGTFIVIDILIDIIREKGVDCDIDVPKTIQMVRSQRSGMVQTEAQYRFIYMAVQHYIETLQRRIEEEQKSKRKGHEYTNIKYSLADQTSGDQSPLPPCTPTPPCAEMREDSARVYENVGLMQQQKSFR

[4] = molecular target: Receptor-type tyrosine-protein phosphatase F (Homo sapiens, UniProt P10586); assay: Inhibition of LAR (unknown origin)
Homo sapiens [5] = organism: Homo sapiens; assay: Selectivity ratio of IC50 for SHP1 (unknown origin) to IC50 for GST-fused PTP1B catalytic domain (1 to 321 residues) (unknown origin) expressed in Escherichia coli
Homo sapiens [6] = organism: Homo sapiens; assay: Selectivity ratio of IC50 for SHP2 (unknown origin) to IC50 for GST-fused PTP1B catalytic domain (1 to 321 residues) (unknown origin) expressed in Escherichia coli
Mus musculus [7] = assay: Antiobesity activity in BKS db mouse assessed as decrease in food intake at 100 mg/kg, po administered once daily for 5 weeks; assay type: functional, organism-based
Procedure, shortened: (§1)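 Diabetic BKS db mice, n = 8 per group, were given 100 mg/kg/day orally for five weeks. Vehicle- and metformin-treated db mice and vehicle-treated BKS mice served as controls. Food intake, water intake and body weight were followed weekly, and abdominal fat pads were weighed at the end. Values are mean ± SEM.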

Mus musculus [8] = assay: Antiobesity activity in BKS db mouse assessed as decrease in abdominal fat weight at 100 mg/kg, po administered once daily for 5 weeks; assay type: functional, organism-based; procedure, shortened: as §1
Mus musculus [9] = assay: Antidiabetic activity in BKS db mouse assessed as reduction in fasting blood glucose level at 100 mg/kg, po administered once daily for 3 weeks prior to 16 hrs fasting followed by glucose challenge and measured after 120 mins by OGTT; assay type: functional, organism-based
Procedure, shortened: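 After treatment at 100 mg/kg/day p.o., the db mice (n = 8) received an oral glucose load of 2 g/kg. Blood glucose was read 120 min after the load. Values are mean ± SEM.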

[10] = Acute toxicity in Kunming mouse assessed as effect on food intake at 500 to 2000 mg/kg, po administered as single dose measured for 1 week; assay type: organism-based; settings: in vivo, 168 h
[11] = Sub-acute toxicity in Kunming mouse assessed as change in body weight at 1000 mg/kg, po administered once daily for 14 days measured during compound dosing; assay type: organism-based; settings: in vivo, 336 h
Procedure, shortened: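 Mice were dosed orally with 1000 mg/kg body wt per day for 14 days alongside a vehicle-dosed group. Water intake, food intake and body weight were tracked over the dosing period and reported as mean ± SEM, n = 10.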

[12] = Acute toxicity in Kunming mouse assessed as visual toxic effect at 500 to 2000 mg/kg, po administered as single dose measured for 1 week; assay type: organism-based; settings: in vivo, 168 h
[13] = Sub-acute toxicity in Kunming mouse assessed as behavioral changes at 1000 mg/kg, po administered once daily for 14 days measured during compound dosing; assay type: organism-based; settings: in vivo, 336 h
[14] = Sub-acute toxicity in Kunming mouse assessed as mortality at 1000 mg/kg, po administered once daily for 14 days measured during compound dosing; assay type: organism-based; settings: in vivo, 336 h
[15] = Sub-acute toxicity in Kunming mouse assessed as structural changes in liver at 1000 mg/kg, po administered once daily for 14 days measured 24 hrs post last dose by gomori staining based histological analysis; assay type: organism-based; settings: in vivo
Procedure, shortened: (§2)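 After 14 days of oral dosing at 1000 mg/kg body wt per day, with vehicle-treated controls, liver, heart, kidney and lung sections were Gomori-stained. Sections were examined for histological structure and cell size.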

[16] = Sub-acute toxicity in Kunming mouse assessed as structural changes in kidneys at 1000 mg/kg, po administered once daily for 14 days measured 24 hrs post last dose by gomori staining based histological analysis; assay type: organism-based; settings: in vivo; procedure, shortened: as §2
[17] = Sub-acute toxicity in Kunming mouse assessed as effect on liver size at 1000 mg/kg, po administered once daily for 14 days measured 24 hrs post last dose by gomori staining based histological analysis; assay type: organism-based; settings: in vivo; procedure, shortened: as §2
[18] = Sub-acute toxicity in Kunming mouse assessed as effect on heart size at 1000 mg/kg, po administered once daily for 14 days measured 24 hrs post last dose by gomori staining based histological analysis; assay type: organism-based; settings: in vivo; procedure, shortened: as §2
[19] = Cmax in specific pathogen free Sprague-Dawley rat at 2 mg/kg, iv measured after 5 mins by LC-MS/MS analysis; assay type: ADME, organism-based; set-up: dose 2 mg/kg, route intravenous; settings: in vivo
[20] = Mean residence time in specific pathogen free Sprague-Dawley rat at 2 mg/kg, iv or 10 mg/kg, po by LC-MS/MS analysis; assay type: ADME, organism-based; settings: in vivo
[21] = Oral bioavailability in specific pathogen free Sprague-Dawley rat at 10 mg/kg by LC-MS/MS analysis; assay type: ADME, organism-based; settings: in vivo
Mus musculus [22] = assay: Antidiabetic activity in BKS db mouse assessed as reduction in blood glucose level at 100 mg/kg, po administered once daily for 5 weeks measured up to three weeks during compound dosing by glucometry

Chain of Receptor-type tyrosine-protein phosphatase F (P10586 whole entry, the tested form may be a part): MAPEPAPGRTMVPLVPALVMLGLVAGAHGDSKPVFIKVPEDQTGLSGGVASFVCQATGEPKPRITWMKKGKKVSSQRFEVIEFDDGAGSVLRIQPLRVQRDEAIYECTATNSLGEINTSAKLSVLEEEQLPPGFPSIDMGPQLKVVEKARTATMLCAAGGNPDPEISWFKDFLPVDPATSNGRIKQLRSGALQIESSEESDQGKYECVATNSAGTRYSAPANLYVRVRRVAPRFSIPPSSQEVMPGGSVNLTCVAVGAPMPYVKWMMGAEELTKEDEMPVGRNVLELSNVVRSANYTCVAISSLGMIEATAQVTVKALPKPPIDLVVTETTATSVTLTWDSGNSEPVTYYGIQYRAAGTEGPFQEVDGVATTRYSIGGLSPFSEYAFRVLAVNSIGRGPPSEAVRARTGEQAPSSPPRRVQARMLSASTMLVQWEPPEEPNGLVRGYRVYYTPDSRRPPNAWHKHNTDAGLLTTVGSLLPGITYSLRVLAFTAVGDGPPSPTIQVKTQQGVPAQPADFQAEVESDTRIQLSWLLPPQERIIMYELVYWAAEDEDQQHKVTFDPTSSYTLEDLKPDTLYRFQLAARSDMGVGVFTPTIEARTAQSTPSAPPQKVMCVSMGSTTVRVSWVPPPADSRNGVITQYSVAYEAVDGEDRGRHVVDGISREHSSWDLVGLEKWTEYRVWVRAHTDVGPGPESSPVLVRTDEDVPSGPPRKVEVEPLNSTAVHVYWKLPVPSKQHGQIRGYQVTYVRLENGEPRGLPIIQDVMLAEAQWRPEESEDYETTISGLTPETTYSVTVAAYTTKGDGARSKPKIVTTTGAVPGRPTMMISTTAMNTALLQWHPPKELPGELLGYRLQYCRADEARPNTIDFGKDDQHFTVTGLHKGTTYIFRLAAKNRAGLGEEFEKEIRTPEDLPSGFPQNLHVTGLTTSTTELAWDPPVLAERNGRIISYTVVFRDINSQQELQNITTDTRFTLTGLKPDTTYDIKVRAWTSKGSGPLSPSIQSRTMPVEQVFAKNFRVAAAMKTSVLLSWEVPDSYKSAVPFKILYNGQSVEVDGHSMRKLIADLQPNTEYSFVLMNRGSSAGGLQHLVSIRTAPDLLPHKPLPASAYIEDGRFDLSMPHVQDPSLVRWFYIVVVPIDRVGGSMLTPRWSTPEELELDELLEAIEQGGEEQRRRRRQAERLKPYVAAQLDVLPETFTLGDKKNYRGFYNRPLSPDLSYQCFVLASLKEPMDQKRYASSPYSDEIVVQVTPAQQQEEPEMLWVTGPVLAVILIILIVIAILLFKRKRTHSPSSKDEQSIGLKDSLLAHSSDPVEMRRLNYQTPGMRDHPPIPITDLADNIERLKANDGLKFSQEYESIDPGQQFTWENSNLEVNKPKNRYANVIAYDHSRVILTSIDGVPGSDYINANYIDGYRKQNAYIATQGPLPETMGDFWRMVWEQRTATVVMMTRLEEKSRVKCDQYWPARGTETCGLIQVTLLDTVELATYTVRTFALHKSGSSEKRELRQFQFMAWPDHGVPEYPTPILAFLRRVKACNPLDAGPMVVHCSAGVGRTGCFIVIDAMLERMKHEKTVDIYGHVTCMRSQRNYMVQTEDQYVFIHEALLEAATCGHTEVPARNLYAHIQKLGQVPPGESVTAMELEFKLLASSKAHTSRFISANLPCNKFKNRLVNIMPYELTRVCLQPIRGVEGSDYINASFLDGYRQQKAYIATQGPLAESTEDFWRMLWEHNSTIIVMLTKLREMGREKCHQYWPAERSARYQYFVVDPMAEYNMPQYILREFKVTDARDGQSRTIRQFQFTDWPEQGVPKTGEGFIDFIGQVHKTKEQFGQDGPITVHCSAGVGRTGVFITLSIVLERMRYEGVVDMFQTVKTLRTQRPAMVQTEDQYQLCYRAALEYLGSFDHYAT
Chain of Tyrosine-protein phosphatase non-receptor type 1 (Homo sapiens, UniProt P18031, A27S) (P18031 whole entry A27S): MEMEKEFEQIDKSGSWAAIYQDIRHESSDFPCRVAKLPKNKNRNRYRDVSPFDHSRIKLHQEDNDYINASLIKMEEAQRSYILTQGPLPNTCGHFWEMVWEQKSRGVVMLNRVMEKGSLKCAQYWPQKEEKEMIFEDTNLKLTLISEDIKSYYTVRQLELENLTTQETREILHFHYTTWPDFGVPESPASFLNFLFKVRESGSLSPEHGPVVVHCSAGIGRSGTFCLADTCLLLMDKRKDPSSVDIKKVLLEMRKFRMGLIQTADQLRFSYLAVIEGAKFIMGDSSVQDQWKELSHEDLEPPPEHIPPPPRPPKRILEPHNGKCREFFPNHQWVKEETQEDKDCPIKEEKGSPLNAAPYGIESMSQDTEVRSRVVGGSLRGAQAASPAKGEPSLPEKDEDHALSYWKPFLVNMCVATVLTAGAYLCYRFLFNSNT

## CCOc1ccc(Oc2ccc(-c3cnc(-c4cc(O)c(O)c(Br)c4Br)o3)cc2)cc1
[1]
  IC50: 190 nM
[2]
  IC50: 1780 nM
[3]
  IC50: > 36.8 µM
[4]
  IC50: > 36.8 µM
Homo sapiens [5]
  Ratio IC50: 20 to 200
Homo sapiens [6]
  Ratio IC50: 20 to 200
Mus musculus [7]
  Activity: Active
Mus musculus [8]
  Activity: Active
Mus musculus [9]
  Activity: Active
[10]
  Activity: Non-Toxic
[11]
  Activity: Toxic
[12]
  Activity: Non-Toxic
[13]
  Activity: Non-Toxic
[14]
  Activity: Non-Toxic
[15]
  Activity: Non-Toxic
[16]
  Activity: Non-Toxic
[17]
  Activity: Non-Toxic
[18]
  Activity: Non-Toxic
[19]
  Cmax: 3.35 µM
[20]
  MRT: 34.8 min
[21]
  bioavailability: 8.31%
Mus musculus [22]
  Activity: inactive
